Assay results reported in PubChem BioAssay AID2247 (Johns Hopkins Ion Channel Center, 2010).
The whole screen tested about 300,000 compounds, of which about 1,200 (0.4%) were called active. The sample holds actives, similar compounds and a random draw of the others, so the mix is not that of the screen.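 The calls were made as follows: active = B-score over 3 SD under the library average, no early fluorescence shift, positive overall ratio signal; inactive = the rest.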

These compounds were tested against Short transient receptor potential channel 4 (Mus musculus) (UniProt Q9QUQ5) (assay: blockers of DAMGO-evoked TRPC4 calcium flux – Fluo4 calcium, HEK293 TRPC4beta/mu-opioid cells, primary screen (AID 2247)). Conditions: at 10 µM; active compounds read low.
Sequence of Short transient receptor potential channel 4 (Mus musculus) (Q9QUQ5 whole entry, looked up): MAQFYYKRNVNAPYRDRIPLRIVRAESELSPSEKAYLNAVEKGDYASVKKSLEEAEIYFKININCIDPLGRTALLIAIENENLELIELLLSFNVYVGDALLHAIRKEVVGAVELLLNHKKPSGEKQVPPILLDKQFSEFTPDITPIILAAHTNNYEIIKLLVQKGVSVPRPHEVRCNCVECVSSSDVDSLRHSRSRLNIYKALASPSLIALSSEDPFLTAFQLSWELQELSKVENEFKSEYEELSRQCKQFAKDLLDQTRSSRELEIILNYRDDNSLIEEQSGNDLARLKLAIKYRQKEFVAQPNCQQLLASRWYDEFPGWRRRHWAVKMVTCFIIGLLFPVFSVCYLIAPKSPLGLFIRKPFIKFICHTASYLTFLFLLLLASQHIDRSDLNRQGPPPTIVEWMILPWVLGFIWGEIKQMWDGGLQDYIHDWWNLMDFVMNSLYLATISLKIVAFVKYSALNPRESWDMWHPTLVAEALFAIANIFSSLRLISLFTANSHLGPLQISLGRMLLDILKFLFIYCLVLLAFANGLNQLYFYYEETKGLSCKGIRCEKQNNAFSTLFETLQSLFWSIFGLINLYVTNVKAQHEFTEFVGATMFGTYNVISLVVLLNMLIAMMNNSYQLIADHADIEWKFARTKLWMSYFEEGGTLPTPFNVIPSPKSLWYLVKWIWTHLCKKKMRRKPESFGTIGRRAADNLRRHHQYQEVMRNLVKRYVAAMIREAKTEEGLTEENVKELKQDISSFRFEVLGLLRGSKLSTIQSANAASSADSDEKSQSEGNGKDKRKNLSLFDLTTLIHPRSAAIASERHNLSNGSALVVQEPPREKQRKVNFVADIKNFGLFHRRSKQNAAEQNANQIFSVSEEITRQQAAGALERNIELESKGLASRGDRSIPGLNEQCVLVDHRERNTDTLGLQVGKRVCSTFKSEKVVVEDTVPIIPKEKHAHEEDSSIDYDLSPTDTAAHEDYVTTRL
In short: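 material = TRPC4beta/mu-opioid receptor HEK293 cell line | probe or stimulus = sequential submaximal and maximal DAMGO stimulation | compound dosing = one concentration per compound | measured by = Fluo4 Ca2+ flux fluorescence | evaluation = integrated fluorescence ratio relative to baseline, converted to per-well B score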
In the case of Cc1ccc(C2CN(C)CC2C(=O)c2ccc(F)cc2)cc1 (stereo not given), the B-score is reported as -6 (active).
With COc1ccc(C(=O)C2CN(C)CC2C(=O)c2ccc(OC)cc2)cc1 (stereo not given) the B-score was “inactive”.
CC(=O)N(C1=NCCCS1)c1ccccc1F was tested, and the B-score was “inactive”.
For CCOc1cccc(=NC2CCCCC2)c2c(C)[nH]c(C)c12, the B-score was “inactive”.
For CCOC(=O)C1(Cc2ccc(Cl)cc2)CCN(C(C)CCn2cccn2)CC1 (stereo not given), the B-score was -6 (active).
In the case of COc1ccc(N=Cc2c(O)n(C)c(=O)[nH]c2=O)cc1, the B-score is reported as “inactive”.
CN1CCC(OC(=O)c2cccc(F)c2)CC1 was tested, and the B-score was “inactive”.
In the case of CN(C)CC1CCCCC1=O (stereo not given), the B-score is reported as “inactive”.
In the case of COC(=O)C1=C(c2cc3ccccc3s2)C[C@@H]2CC[C@H]1N2C(=O)NCCO, the B-score is reported as -6 (active).
In the case of CSc1ccc(C(=O)C2CCCN(Cc3ccn[nH]3)C2)cc1 (stereo not given), the B-score is reported as “inactive”.
With c1ccc(CCN2CCC3(CC2)OCCO3)cc1 the B-score was “inactive”.
For CCOC(=O)C1(CCc2ccccc2)CCN(Cc2ccco2)CC1, the B-score was -8 (active).
OCC#CC[N+]1(CC#Cc2ccccc2)CCCC1 was tested, and the B-score was “inactive”.
In the case of N#CC1=C(N)Oc2c(c(=O)oc3ccccc23)C1c1ccccc1OC(=O)c1cccs1 (stereo not given), the B-score is reported as “inactive”.
In the case of O=c1[nH]c(CN2CC=C(c3ccccc3)CC2)nc2scc(-c3cccs3)c12, the B-score is reported as “inactive”.
In the case of COc1ccc(CN2CCN(c3ccccc3F)CC2)c(OC)c1, the B-score is reported as “inactive”.
In the case of COC(=O)C1=C(c2cc3ccccc3s2)C[C@@H]2CC[C@H]1N2C(=O)NC(C)C, the B-score is reported as “inactive”.
In the case of CCC(=NCc1ccco1)c1c(O)n(Cc2ccccc2)c(=O)[nH]c1=O, the B-score is reported as “inactive”.
COC(=O)C1=C(c2cc3ccccc3s2)C[C@@H]2CC[C@H]1N2C(=O)NCc1cccc2ccccc12 was tested, and the B-score was “inactive”.
CNCC(O)c1cc(F)c(OCc2ccccc2)c(OCc2ccccc2)c1F (stereo not given) was tested, and the B-score was “inactive”.
